Results from different studies.
Each line is one published result; the experiments were not run side by side.

SMILES | test | test system | setting | half-life
CCc1cc(C(=O)NC)c2nccc(N3CCc4c(cc(Cn5ccnc5)cc4-c4cn(C)nc4C(F)(F)F)C3=O)c2c1 |  | male Sprague-Dawley rat, plasma | oral, 50 mg/kg, single dose | 3.8 h
COc1ccc2c(Cc3ccccc3F)c3n(c(=O)c2c1OC)CCc1cc2c(cc1-3)OCO2 |  | rat, plasma | oral, 5 mg/kg | 17.8 h
COc1cc2c3c(n(CCCN4CCOCC4)c(=O)c2cc1OC)-c1cc2c(cc1C3=O)OCO2 |  | female Fischer 344 rat, plasma | intravenous, 24 mg/m², single dose | 4.6 h
O=C(O)/C=C/c1ccc(O)c(O)c1 | HPLC | Wistar rat, plasma | oral | 0.33 h
CCc1cc(OC)c2nccc(N3CCc4c(cc(Cn5ccnc5)cc4-c4cn(C)nc4C(F)(F)F)C3=O)c2c1 |  | male Sprague-Dawley rat, plasma | oral, 50 mg/kg | 1.3 h
COc1nc(-c2cc(C)c(N[C@@H](C)c3cc(F)cc(F)c3)nn2)ccc1-n1cnc(C)c1 |  | male Sprague-Dawley rat, plasma | oral, 5 mg/kg, single dose | 2.2 h
O=C(Nc1cc(F)c(F)c(F)c1)c1ccc(F)c(S(=O)(=O)NCc2cccc(B(O)O)c2)c1 |  | male Sprague-Dawley rat, plasma | oral, 20 mg/kg | 1.08 h
COc1ccc2c(=O)n(C)c(-c3ccccc3)nc2c1 |  | male Sprague-Dawley rat, plasma | oral, 10 mg/kg | 0.74 h
N#Cc1[nH]nnc1-c1csc(-c2ccc(Cl)cc2)n1 |  | male Sprague-Dawley rat, plasma | oral, 10 mg/kg | 2.9 h
N#Cc1ccc(Nc2nc(N)cc(Oc3c(F)cc(-c4ccc(C#N)cc4)cc3F)n2)cc1 |  | Sprague-Dawley rat, plasma | intravenous, 1 mg/kg | 1.25 h
Cc1cnc(N2CC3(CCOCC3)C2)c(C(=O)Nc2ccc(C(=O)N3CCc4cc(C(=O)Nc5c(C)cccc5F)sc4-c4ccccc43)cc2)c1 |  | rat, plasma | intravenous, 0.1 mg/kg, single dose | ~2.3 h
COCCOC(=O)C1=C(C)NC(C)=C(C(=O)OC(C)C)C1c1cccc([N+](=O)[O-])c1 (stereo not drawn) |  | male Sprague-Dawley rat, plasma | oral, 12 mg/kg | 7.5 h
O=c1[nH]cc(F)c(=O)[nH]1 |  | Sprague-Dawley rat, plasma | oral, 20 mg/kg | 1.81 h
Cc1c(-c2ccccc2)cccc1N1C(=O)c2cc(CN[C@H](C(=O)O)C(C)O)c(OCc3cccc(C#N)c3)cc2C1=O (stereo partly drawn) |  | Sprague-Dawley rat, plasma | intravenous, 5 mg/kg | 6.44 h
O=C(Nc1ccc(C(F)(F)F)cc1)N1CCC(Cc2cccc(Oc3ccc(C(F)(F)F)cn3)c2)CC1 |  | male Sprague-Dawley rat, blood | oral, 1 mg/kg | 7.2 h
Oc1c(Br)cc(Cl)c2cccnc12 |  | Sprague-Dawley rat, plasma | oral, 20 mg/kg | 5.6 h
N#Cc1[nH]nnc1-c1cccc(-c2cc(F)cc(C(F)(F)F)c2)c1 |  | male Sprague-Dawley rat, plasma | oral, 10 mg/kg | 2.6 h
C=CC(=O)Nc1cc(Nc2nccc(Nc3cc(Cl)c(F)cc3C(C)(C)O)n2)c(OC)cc1N1CC[C@@H](N(C)C)C1 |  | Wistar rat, plasma | intravenous, 3 mg/kg | 6.37 h
Nc1ncn([C@H]2C[C@H](O)[C@@H](CO)O2)c(=O)n1 |  | male Wistar rat, plasma | intravenous, 21 µmol/kg | 2.43 h
CNCc1cc(-c2ccccc2F)n(S(=O)(=O)c2cccnc2)c1 |  | male Sprague-Dawley rat, plasma | oral, 10 mg/kg | 1 h
CCNC(=O)c1nc(-c2ccc3[nH]c(-c4nc(C)no4)cc3c2)c(C)[nH]1 |  | Sprague-Dawley rat, plasma | intravenous, 1 mg/kg | 0.9 h
Oc1c(-n2ccnn2)cnn1-c1cc(N2CCOCC2)ncn1 |  | male rat, plasma | intravenous, 5 mg/kg | 3.1 h
CNCc1cc(-c2ccccc2F)n(S(=O)(=O)c2cccnc2)c1 |  | Sprague-Dawley rat, plasma | oral, 10 mg/kg | 1.29 h
CCOC(=O)[C@@]12C[C@@H]1[C@@H](n1ccc3c(NC)nc(C#Cc4ccc(Cl)s4)nc31)[C@H](O)[C@@H]2O |  | male Sprague-Dawley rat, plasma | intravenous, 0.5 mg/kg | 1.31 h
